Experiments:
[1] = molecular target: Epidermal growth factor receptor (Homo sapiens, UniProt P00533); assay: Concentration required to inhibit phosphorylation of isolated human epidermal growth factor tyrosine kinase receptor by 50%
[2] = molecular target: T1, Platelet-derived growth factor receptor (Homo sapiens, UniProt P09619+P16234); assay: Inhibition of isolated human PDGF receptor phosphorylation; assay type: protein-complex assay
[3] = molecular target: T1, Platelet-derived growth factor receptor; assay: Inhibition of human PDGF receptor phosphorylation; 0.1-0.6; assay type: protein-complex assay
Outline: (§1)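 Receptor from quiescent NIH 3T3 cell lysates (24 h in 0.5% calf serum before lysis), stimulated with 10 ng/mL PDGF for 30 min at 4 °C, then immunoprecipitated with anti-PDGF receptor antibody on Protein A beads. Compound pre-incubated 10 min at 4 °C in 50 mM Tris, 10 mM MnCl2, pH 7.5. At least two dose-response assays per compound.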

[4] = molecular target: T1, Platelet-derived growth factor receptor; assay: Inhibition of human PDGF receptor phosphorylation; 0.015-0.03; assay type: protein-complex assay
Outline: (§2)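 PDGF receptor from NIH 3T3 cell lysates (cells made quiescent 24 h in 0.5% calf serum), stimulated with 10 ng/mL PDGF for 30 min at 4 °C and immunoprecipitated on Protein A beads. Each compound ran in at least two dose-response assays.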

[5] = molecular target: T1, Platelet-derived growth factor receptor; assay: Inhibition of human PDGF receptor phosphorylation; 0.3-0.5; assay type: protein-complex assay; outline: as §2
[6] = molecular target: T1, Platelet-derived growth factor receptor; assay: Inhibition of human PDGF receptor phosphorylation; 0.03-0.1; assay type: protein-complex assay; outline: as §1
[7] = molecular target: T1, Platelet-derived growth factor receptor; assay: Inhibition of human PDGF receptor phosphorylation; 0.003-0.005; assay type: protein-complex assay
[8] = molecular target: T1, Platelet-derived growth factor receptor; assay: Inhibition of human PDGF receptor phosphorylation; 1-7; assay type: protein-complex assay
[9] = molecular target: T1, Platelet-derived growth factor receptor; assay: Inhibition of human PDGF receptor phosphorylation; 0.002-0.06; assay type: protein-complex assay; outline: as §2
[10] = molecular target: T1, Platelet-derived growth factor receptor; assay: Inhibition of human PDGF receptor phosphorylation; 0.07-0.15; assay type: protein-complex assay
[11] = molecular target: T1, Platelet-derived growth factor receptor; assay: Inhibition of human PDGF receptor phosphorylation; 0.02-0.05; assay type: protein-complex assay; outline: as §2
[12] = molecular target: T1, Platelet-derived growth factor receptor; assay: Inhibition of human PDGF receptor phosphorylation; 0.04-0.07; assay type: protein-complex assay; outline: as §1
[13] = molecular target: T1, Platelet-derived growth factor receptor; assay: Inhibition of human PDGF receptor phosphorylation; 1-2; assay type: protein-complex assay; outline: as §2
[14] = molecular target: T1, Platelet-derived growth factor receptor; assay: Inhibition of human PDGF receptor phosphorylation; 2-10; assay type: protein-complex assay; outline: as §2
[15] = molecular target: T1, Platelet-derived growth factor receptor; assay: Inhibition of human PDGF receptor phosphorylation; 0.02-0.08; assay type: protein-complex assay
[16] = molecular target: T1, Platelet-derived growth factor receptor; assay: Inhibition of human PDGF receptor phosphorylation; 0.015-0.025; assay type: protein-complex assay; outline: as §2
[17] = molecular target: T1, Platelet-derived growth factor receptor; assay: Inhibition of human PDGF receptor phosphorylation; 0.2-0.6; assay type: protein-complex assay; outline: as §2
[18] = molecular target: T1, Platelet-derived growth factor receptor; assay: Inhibition of human PDGF receptor phosphorylation; 0.01-0.02; assay type: protein-complex assay
[19] = molecular target: cAMP-dependent protein kinase (PKA) (Homo sapiens, UniProt P22694+P17612+P22612); assay: Test for the inhibition of protein kinase A; assay type: protein assay
[20] = molecular target: T1, Platelet-derived growth factor receptor; assay: Inhibition of human PDGF receptor phosphorylation; 0.5-3; assay type: protein-complex assay
[21] = molecular target: T1, Platelet-derived growth factor receptor; assay: Inhibition of human PDGF receptor phosphorylation; 0.008-0.07; assay type: protein-complex assay
[22] = molecular target: T1, Platelet-derived growth factor receptor; assay: Inhibition of human PDGF receptor phosphorylation; 0.02-0.04; assay type: protein-complex assay; outline: as §2
[23] = molecular target: T1, Platelet-derived growth factor receptor; assay: Concentration required to inhibit phosphorylation of isolated human PDGF receptor by 50%; 0.3-1; assay type: protein-complex assay; outline: as §2
[24] = molecular target: T1, Platelet-derived growth factor receptor; assay: Inhibition of human PDGF receptor phosphorylation; 0.15-0.5; assay type: protein-complex assay; outline: as §2

Epidermal growth factor receptor, sequence (P00533 whole entry): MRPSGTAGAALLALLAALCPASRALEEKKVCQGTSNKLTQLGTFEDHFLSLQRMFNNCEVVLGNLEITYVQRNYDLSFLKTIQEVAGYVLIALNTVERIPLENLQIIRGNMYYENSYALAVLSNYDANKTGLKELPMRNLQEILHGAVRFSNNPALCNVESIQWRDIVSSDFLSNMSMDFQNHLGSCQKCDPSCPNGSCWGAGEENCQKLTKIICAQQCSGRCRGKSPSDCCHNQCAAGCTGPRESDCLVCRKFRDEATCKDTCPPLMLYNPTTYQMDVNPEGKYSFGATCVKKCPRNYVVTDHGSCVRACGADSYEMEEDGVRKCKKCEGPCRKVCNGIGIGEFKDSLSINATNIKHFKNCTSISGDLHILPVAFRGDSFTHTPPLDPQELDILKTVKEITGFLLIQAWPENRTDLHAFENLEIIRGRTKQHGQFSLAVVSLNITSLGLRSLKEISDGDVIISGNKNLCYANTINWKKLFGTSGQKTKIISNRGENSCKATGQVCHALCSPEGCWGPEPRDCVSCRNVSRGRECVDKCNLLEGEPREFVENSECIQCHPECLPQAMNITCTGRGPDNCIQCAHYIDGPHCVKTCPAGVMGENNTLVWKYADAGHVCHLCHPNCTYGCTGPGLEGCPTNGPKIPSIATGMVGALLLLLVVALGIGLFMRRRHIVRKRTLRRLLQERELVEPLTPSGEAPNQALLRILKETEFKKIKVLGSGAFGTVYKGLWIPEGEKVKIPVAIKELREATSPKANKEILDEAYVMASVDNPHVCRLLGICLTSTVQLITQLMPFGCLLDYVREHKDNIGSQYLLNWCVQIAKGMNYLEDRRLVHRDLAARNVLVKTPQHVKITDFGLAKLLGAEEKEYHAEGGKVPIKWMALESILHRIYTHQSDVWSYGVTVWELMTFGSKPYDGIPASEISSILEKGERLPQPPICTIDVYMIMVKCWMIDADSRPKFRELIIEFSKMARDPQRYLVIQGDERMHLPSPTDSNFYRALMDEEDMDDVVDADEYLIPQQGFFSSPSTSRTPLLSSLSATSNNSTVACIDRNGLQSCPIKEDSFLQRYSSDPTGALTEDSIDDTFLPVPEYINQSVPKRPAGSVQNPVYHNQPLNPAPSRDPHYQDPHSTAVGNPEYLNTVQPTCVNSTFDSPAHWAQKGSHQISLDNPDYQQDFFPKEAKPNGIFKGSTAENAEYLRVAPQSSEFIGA

Compound	IC50 [1] [nM]	IC50 [2] [nM]	further results
COc1cc2cc(-c3ccc(OCc4ccccc4)cc3)cnc2cc1OC	> 20000	> 30000	
COc1cc2cc(-c3c[nH]c4ccccc34)cnc2cc1OC	> 20000		IC50 [3]: 600 nM
COc1cc2cc(-c3ccc(=O)[nH]c3)cnc2cc1OC	> 20000		IC50 [4]: 30 nM
COc1cc2cc(CCC3CCCCC3)cnc2cc1OC	> 20000		IC50 [5]: 500 nM
COc1ccc(-c2cnc3cc(OC)c(OC)cc3c2)c(OC)c1	> 20000	> 50000	
COc1ccc(/C=C/c2cnc3cc(OC)c(OC)cc3c2)cc1	> 20000		IC50 [6]: 100 nM
COc1ccc(-c2cnc3cc(OC)c(OC)cc3c2)cc1F	> 20000		IC50 [7]: 5 nM
COc1cc2cc(-c3ccc(Cl)c(Cl)c3)cnc2cc1OC	> 20000		IC50 [8]: 7000 nM
COc1cc2cc(-c3ccccc3OC)cnc2cc1OC	> 20000	2000	
COc1ccc2cc(-c3ccsc3)cnc2c1	> 20000		IC50 [9]: 60 nM
COc1cc2cc(-c3ccccc3)cnc2cc1OC	> 20000		IC50 [10]: 150 nM
Cc1ccc(C)c2ncc(-c3ccsc3)cc12	> 20000	> 50000	
COc1cc2cc(-c3ccc(N(C)C)cc3)cnc2cc1OC	> 20000	10000	
COc1cc2cc(C#Cc3ccccc3)cnc2cc1OC	> 20000		IC50 [11]: 50 nM
COc1cc2cc(N)cnc2cc1OC	> 20000	> 50000	
COc1cc2cc(OCc3ccccc3)cnc2cc1OC	> 20000		IC50 [12]: 70 nM

Compound	IC50 [1] [nM]	IC50 [2] [nM]	further results
Clc1cc2cc(-c3ccsc3)cnc2cc1Cl	> 20000		IC50 [13]: 2000 nM
COc1ccc(-c2cnc3cc(OC)c(OC)cc3c2)cc1OC	> 20000		IC50 [14]: 10000 nM
COc1cc2cc(NCc3ccccc3)cnc2cc1OC	> 20000		IC50 [15]: 80 nM
COc1cc2cc(-c3cccc(F)c3)cnc2cc1OC	> 20000		IC50 [16]: 25 nM
COc1cccc(-c2cnc3cc(OC)c(OC)cc3c2)c1	> 20000		IC50 [13]: 2000 nM
c1cc(-c2cnc3cc4c(cc3c2)OCO4)cs1	> 20000		IC50 [17]: 600 nM
COc1cc2cc(-c3ccsc3)cnc2cc1OC	> 20000		IC50 [18]: 20 nM; IC50 [19]: > 200000 nM
COc1ccc(/C=C(\C#N)c2cccnc2)cc1OC	700		IC50 [20]: 3000 nM
COc1ccc(-c2cnc3cc(OC)c(OC)cc3c2)cn1	> 20000		IC50 [21]: 70 nM
COc1cc2cc(-c3sccc3Cl)cnc2cc1OC	> 20000	1000	
COc1ccc2cc(-c3cccnc3)cnc2c1OC	> 25000	> 50000	
COc1cc2cc(C3=CCCC3)cnc2cc1OC	> 20000		IC50 [22]: 40 nM
Fc1cccc2ncc(-c3ccsc3)cc12		20	
COc1cc2cc(-c3ccc(-c4ccccc4)cc3)cnc2cc1OC	> 20000	> 50000	
COc1cc2cc(C#CC3CCCCC3)cnc2cc1OC	> 20000		IC50 [23]: 1000 nM
COc1cc2cc(-c3ccc(OC)c([N+](=O)[O-])c3)cnc2cc1OC	> 20000		IC50 [24]: 500 nM
